The target of test [1] is GABA-A receptor; anion channel. In words: In vitro inhibition of [3H]diazepam binding to benzodiazepine receptor in rat cerebral cortical membrane. Type of test: cell membranes.
The target of test [2] is T1, GABA-A receptor; anion channel (Rattus norvegicus) (UniProt O09028+P15431+P18506+P18508+P19969+P20236+P23574+P23576+P28471+P28473+P30191+P62813+P63079+P63138+Q91ZM7+Q9ES14).
The target of test [3] is T1, GABA-A receptor; anion channel (Rattus norvegicus). The experiment in a line: Hill coefficient for inhibition of ~2 nM [3H]diazepam binding to GABA-A benzodiazepine receptor of rat cerebral cortical membrane. The procedure, abridged:
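Rat cerebral cortex tissue was homogenized in 100 volumes of 50 mM Tris-HCl pH 7.4 and washed three times by centrifugation at 20000g. […] Hill coefficients came from least mean squares regression of the inhibition curves.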

Each structure is given as a SMILES string.

As a reminder, the Ki is a dissociation constant, usually derived from enzyme kinetics or from competition with a known ligand. A low value points to higher affinity. Consider `O=C(O)C1Cc2ccccc2CN1` (configuration not stated), for which the Ki in test [1] was more than 100 µM.
Same read-out and setting: the same measure for `COC(=O)C1Cc2c([nH]c3ccccc23)C(CO)N1` (stereo in doubt; 18): 0.51 µM.
In test [1], `COC(=O)c1cc2c([nH]c3ccccc32)c(-c2ccccc2)n1` had a Ki of 3.89 µM.
On the same count and under the same terms, the figure for `COC(=O)c1cc2c(cn1)[nH]c1ccc(O)cc12` is 0.00266 µM.
Broadly, the Hill coefficient is the slope factor of the fitted curve. For `CCOC(=O)c1cc2c(cn1)[nH]c1ccccc12`, the Hill coefficient in test [2] stood at 0.74. The compound also yielded a Ki in test [1] of 0.0011 µM.
Compound `O=C(O)C1Cc2c([nH]c3ccccc23)C(c2ccccc2)N1` (configuration not stated) gave a Ki in test [1] of 6.11 µM.
The same measure, in the same setting: the same measure for `COC(=O)C(Cc1c[nH]c2ccccc12)N(C)C` (configuration not stated): more than 100 µM.
The same measure, in the same setting: the same measure for `CCC1NC(C(=O)OC)Cc2c1[nH]c1ccccc21` (configuration not stated): more than 100 µM.
In turn, `COC(=O)C1Cc2c([nH]c3ccccc23)C(c2ccccc2)N1` (stereo in doubt; 49) showed a Ki in test [1] of 54 µM.
Still for that read-out and setting: the figure for `CCC1NC(C(=O)OC)Cc2c1[nH]c1ccc(O)cc21` (stereo in doubt; 14a) is more than 100 µM; for `COC(=O)C1=Cc2c([nH]c3ccccc23)C(c2cccnc2)N1` (configuration not stated) it is 6.25 µM; for `COC(=O)c1cc2ccccc2cn1` it is 13.2 µM.
Same read-out and setting: the same measure for `CC(O)c1cc2c3ccccc3nc-2c[nH]1` (configuration not stated): 3.16 µM.
In test [1], `Oc1cc2c(cc1O)CNCC2` gave a Ki of more than 100 µM.
The compound `OCc1cc2c3ccccc3nc-2c[nH]1` displayed a Hill coefficient in test [3] of 0.93. In addition, the affinity in test [1], expressed as Ki, was 1.47 µM.
As to `CN1C=Cc2c([nH]c3ccccc23)C1`, the Ki in test [1] was more than 100 µM.
On the same count and under the same terms, the figure for `c1ccc2cnccc2c1` [ISOQUINOLINE] is more than 100 µM; for `COC(=O)C1Cc2c([nH]c3ccccc23)C(C)N1` (configuration not stated) it is more than 50 µM.
Regarding `CCCOC(=O)c1cc2c(cn1)[nH]c1ccccc12`, in test [1], the Ki was determined as 0.001 µM.
On the same count and under the same terms, the figure for `O=Cc1cccnc1` [NICOTINALDEHYDE] is more than 100 µM; for `COc1cc2c(cc1OC)CNCC2` it is more than 100 µM; for `O=C(O)c1cnc2ccccc2c1` it is more than 100 µM.
`COC(=O)C1Cc2ccccc2CN1` (configuration not stated): in test [1], the Ki was more than 100 µM.
In the case of `COc1ccc2[nH]c3c(c2c1)C=CNC3`, the Ki in test [1] is more than 500 µM.
Same read-out and setting: the same measure for `CC(=O)c1ccccn1`: more than 100 µM; for `COC(=O)c1cc2c3ccccc3n(C)c2cn1`: more than 50 µM; for `Oc1ccc2[nH]c3c(c2c1)C=CNC3`: more than 100 µM.
As to `CC(=O)c1cc2c3ccccc3nc-2c[nH]1`, the Hill coefficient in test [3] came out at 0.73. Moreover, the Ki in test [1] is 0.058 µM.
Turning to `CCc1nc(C(=O)OC)cc2c1[nH]c1ccccc12`, the Ki in test [1] was determined as 7.54 µM.
For `COC(=O)c1cc2c(cn1)[nH]c1ccccc12` [BETA-CCM], the Hill coefficient in test [3] worked out at 0.7. Also, in test [1], affinity was put at a Ki of 0.00105 µM.
In test [1], `C1=Cc2c([nH]c3ccccc23)CN1` gave a Ki of more than 100 µM.
Compound `COC(=O)C1Cc2c([nH]c3ccccc23)C(CO)N1` (stereo in doubt; 17) came in with a Ki in test [1] of 5 µM.
On the same count and under the same terms, the same measure for `c1ccc2c(c1)[nH]c1cnccc12` [NORHARMANE]: 1.62 µM; for `COC(=O)C1Cc2c([nH]c3ccc(O)cc23)CN1` (configuration not stated): 0.573 µM; for `CN(C)CCc1c[nH]c2ccccc12`: more than 100 µM.
As to `O=Cc1ccccn1` [2-PYRIDINECARBOXALDEHYDE], the Ki in test [1] is more than 100 µM.
Turning to `O=C(O)c1cc2c3ccccc3nc-2c[nH]1`, the Hill coefficient in test [3] was 0.72. The compound further showed a Ki in test [1] of 24 µM.
In turn, `COC(=O)c1cnc2ccccc2c1` showed a Ki in test [1] of more than 100 µM.
Still for that read-out and setting: the figure for `Cc1nccc2c1[nH]c1ccccc12` [HARMAN] is 12.4 µM.
Same read-out and setting: the figure for `CN(C)CCc1c[nH]c2ccc(O)cc12` [BUFOTENINE] is more than 100 µM; for `CCC1NC(C(=O)OC)=Cc2c1n(C)c1ccccc21` (configuration not stated) it is more than 100 µM; for `O=Cc1cnc2ccccc2c1` it is more than 100 µM.
`CCC1NC(C(=O)OC)Cc2c1[nH]c1ccc(O)cc21` (stereo in doubt; 14a+14b): the affinity in test [1], expressed as Ki, was 39 µM.
On to `O=Cc1cc2c3ccccc3nc-2c[nH]1`, for which the Hill coefficient in test [3] amounted to 0.93. Moreover, affinity in test [1] was put at a Ki of 0.0623 µM.
Turning to `COC(=O)C1CC2=C(C(c3ccccc3)N1)N(C)c1ccccc1C2` (configuration not stated), the Ki in test [1] is more than 100 µM.
The same measure, in the same setting: the figure for `COC(=O)C1Cc2c([nH]c3ccccc23)C(c2ccccc2)N1` (stereo in doubt; 60) is 174 µM.

The values are drawn from ChEMBL document CHEMBL1122149, “Beta-carbolines: synthesis and neurochemical and pharmacological actions on brain benzodiazepine receptors” (J Med Chem, 1982).
